Data reported in ChEMBL document CHEMBL5252642, “Design and synthesis of naturally-inspired SARS-CoV-2 inhibitors” (RSC Med Chem, 2023).
Active and inactive are the calls of the source. The rule behind the calls is not given here.

How the values were obtained:
[1] = Cytotoxicity against human A549-ACE2 cells; format: toxicity, cell-based
Summary of the method: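 A549-ACE2 cells (2,000/well) were exposed to compounds for 72 h. Viability was read as CellTiter-Glo luminescence. Controls were 0.5% DMSO and 10 µM camptothecin. Values come from triplicate dose-response curves.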

SARS-CoV-2 = assay: Antiviral activity against SARS-CoV-2 BetaCoV/France/IDF0372/2020 infected human A549-ACE2 cells assessed as inhibition of viral replication by qRT-PCR analysis; format: functional, organism-based; settings: Severe acute respiratory syndrome coronavirus 2, BetaCoV/France/IDF0372/2020, A549-ACE2
[2] = tested on: Severe acute respiratory syndrome coronavirus 2; assay: (§1) Inhibition of SARS-CoV-2 N-terminus His tagged nsp10/nsp16 complex expressed in Escherichia coli using [3H]SAM as substrate by scintillation proximity assay
Summary of the method: (§2)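 Compounds were serially titrated from 8 µM to 2 mM DMSO stocks, giving 5% DMSO final. They were preincubated 2 h at 23 °C with 125 nM nsp10–nsp16 (8:1) in 50 mM Tris-HCl pH 7.5, 1.5 mM MgCl2, 1 mM TCEP and 0.01% Triton X-100. Then 0.8 µM RNA and 2 µM SAM (30% 3H-SAM) were added for 30 min at 23 °C. Radioactivity was read. Tests were in triplicate, with curves constrained to 0–100.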

[3] = molecular target: Replicase polyprotein 1ab (Severe acute respiratory syndrome coronavirus 2) (UniProt P0DTD1); assay: (§3) Inhibition of SARS-CoV-2 nsp14 guanine-N7-methyltransferase activity
Summary of the method: (§4)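 Compounds were serially titrated from 8 µM to 2 mM DMSO stocks, giving 5% DMSO final. They were preincubated 2 h at 23 °C with 1.5 nM nsp14 in 20 mM Tris-HCl pH 7.5, 0.25 mM MgCl2, 1 mM TCEP and 0.01% Triton X-100. Then 50 nM RNA and 0.25 µM 3H-SAM were added for 20 min. Radioactivity was read. Tests were in triplicate, with SAH as positive control and curves constrained to 0–100.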

[4] = molecular target: Replicase polyprotein 1ab (Severe acute respiratory syndrome coronavirus 2, UniProt P0DTD1); assay: as §3; summary of the method: as §4
[5] = as §1; parameters: species or system Severe acute respiratory syndrome coronavirus 2; summary of the method: as §2

Cc1ccc(S(=O)(=O)N2C[C@@]34CN(C)C[C@@H](O3)[C@H]3[C@@H](Oc5ncccn5)CC[C@]2(C(C)C)[C@H]34)cc1
CC50 [1]: 17 µM | EC50 (SARS-CoV-2): 20 µM

Cc1ccc(S(=O)(=O)N2C[C@@]34CN(C(=O)c5cccs5)C[C@@H](O3)[C@H]3[C@@H](Oc5cc(C)nc(N)n5)CC[C@]2(C(C)C)[C@H]34)cc1
CC50 [1]: > 50 µM | EC50 (SARS-CoV-2): > 50 µM

Cc1ccc(S(=O)(=O)N2C[C@@]34CN(C(=O)c5cccs5)C[C@@H](O3)[C@@H]3[C@H]4[C@@]2(C(C)C)CC[C@@H]3O)cc1
CC50 [1]: > 50 µM | EC50 (SARS-CoV-2): 16 µM

Cc1ccc(S(=O)(=O)N2C[C@@]34CN(Cc5ccccc5)C[C@@H](O3)[C@H]3C(=O)CC[C@]2(C(C)C)[C@H]34)cc1
CC50 [1]: 5.8 µM | EC50 (SARS-CoV-2): 8.4 µM

Cc1ccc(S(=O)(=O)N2C[C@@]34CN(Cc5ccccc5)C[C@@H](O3)[C@H]3C(=O)C=C[C@]2(C(C)C)[C@H]34)cc1
CC50 [1]: 14 µM | EC50 (SARS-CoV-2): 16 µM

Cc1ccc(S(=O)(=O)N2C[C@@]34CN(Cc5nc6ccccc6s5)C[C@@H](O3)[C@H]3C(=O)CC[C@]2(C(C)C)[C@H]34)cc1
CC50 [1]: 37 µM | EC50 (SARS-CoV-2): 5.3 µM

Cc1ccc(S(=O)(=O)N2C[C@@]34CNC[C@@H](O3)[C@H]3C(=O)CC[C@]2(C(C)C)[C@H]34)cc1
CC50 [1]: > 50 µM | EC50 (SARS-CoV-2): > 50 µM

Cc1ccc(S(=O)(=O)N2C[C@@]34CN(C(=O)c5ccc(F)cc5N)C[C@@H](O3)[C@@H]3[C@H]4[C@@]2(C(C)C)CC[C@@H]3O)cc1
CC50 [1]: 20 µM | EC50 (SARS-CoV-2): 14 µM

Cc1ccc(S(=O)(=O)N2C[C@@]34CN(C)C[C@@H](O3)[C@H]3C(=O)CC[C@]2(C(C)C)[C@H]34)cc1
CC50 [1]: > 50 µM | EC50 (SARS-CoV-2): > 50 µM

COc1ccc(CCN2C[C@H]3O[C@]4(C2)CN(S(=O)(=O)c2ccc(C)cc2)[C@]2(C(C)C)C=C[C@H](O)[C@H]3[C@H]42)cc1
inhibition [2]: inactive | CC50 [1]: 12 µM | inhibition [3]: inactive | EC50 (SARS-CoV-2): 3.7 µM

CNC(=O)N1C[C@H]2O[C@]3(C1)CN(S(=O)(=O)c1ccc(C)cc1)[C@]1(C(C)C)CC[C@H](O)[C@H]2[C@H]31
CC50 [1]: > 50 µM | EC50 (SARS-CoV-2): > 50 µM

COCn1ccc(N2C[C@H]3O[C@]4(C2)CN(S(=O)(=O)c2ccc(C)cc2)[C@]2(C(C)C)CC[C@H](O)[C@H]3[C@H]42)nc1=O
CC50 [1]: > 50 µM | EC50 (SARS-CoV-2): > 17 µM

COc1cc(CN2C[C@H]3O[C@]4(C2)CN(S(=O)(=O)c2ccc(C)cc2)[C@]2(C(C)C)CC[C@H](OCCCN(C)C)[C@H]3[C@H]42)cc(OC)c1
inhibition [2]: inactive | CC50 [1]: 7.7 µM | IC50 [4]: > 100 µM | EC50 (SARS-CoV-2): 1.4 µM

Cc1ccc(S(=O)(=O)N2C[C@@]34CN(Cc5ccccc5)C[C@@H](O3)[C@H]3[C@@H](Oc5ncccn5)CC[C@]2(C(C)C)[C@H]34)cc1
CC50 [1]: 6.3 µM | EC50 (SARS-CoV-2): 6.2 µM

Cc1ccc(S(=O)(=O)N2C[C@@]34CN(Cc5ccccc5)C[C@@H](O3)[C@@H]3[C@H]4[C@@]2(C(C)C)C=C[C@@H]3O)cc1
CC50 [1]: > 50 µM | EC50 (SARS-CoV-2): 17 µM

Cc1ccc(S(=O)(=O)N2C[C@@]34CN(CCc5c[nH]c6ccccc56)C[C@@H](O3)[C@@H]3[C@H]4[C@@]2(C(C)C)CC[C@@H]3O)cc1
CC50 [1]: 13 µM | EC50 (SARS-CoV-2): 8.3 µM

Cc1ccc(S(=O)(=O)N2C[C@@]34CN(C(=O)c5ccc(N)cn5)C[C@@H](O3)[C@@H]3[C@H]4[C@@]2(C(C)C)CC[C@@H]3O)cc1
CC50 [1]: > 50 µM | EC50 (SARS-CoV-2): 37 µM

COc1ccc(CCN2C[C@H]3O[C@]4(C2)CN(S(=O)(=O)c2ccc(C)cc2)[C@]2(C(C)C)C=C[C@H](Oc5ncccn5)[C@H]3[C@H]42)cc1
EC50 (SARS-CoV-2): > 50 µM

Nc1ncnc2c1ncn2[C@@H]1O[C@H](CSCC[C@H](N)C(=O)O)[C@@H](O)[C@H]1O [S-ADENOSYLHOMOCYSTEINE]
IC50 [5]: 3.9 µM | IC50 [4]: 0.22 µM

COc1ccc(CCN2C[C@H]3O[C@]4(C2)CN(S(=O)(=O)c2ccc(C)cc2)[C@]2(C(C)C)C=CC(=O)[C@H]3[C@H]42)cc1
CC50 [1]: 6.6 µM | EC50 (SARS-CoV-2): 13 µM

COc1cc(CN2C[C@H]3O[C@]4(C2)CN(S(=O)(=O)c2ccc(C)cc2)[C@]2(C(C)C)CC[C@H](O)[C@H]3[C@H]42)cc(OC)c1
CC50 [1]: 13 µM | EC50 (SARS-CoV-2): 5.6 µM

Cc1ccc(S(=O)(=O)N2C[C@@]34CN(Cc5nc6ccccc6s5)C[C@@H](O3)[C@@H]3[C@H]4[C@@]2(C(C)C)CC[C@@H]3O)cc1
CC50 [1]: 12 µM | EC50 (SARS-CoV-2): 6.6 µM

Cc1ccc(S(=O)(=O)N2C[C@@]34CN(C(=O)C5CC5)C[C@@H](O3)[C@H]3[C@@H](Oc5ncccn5)CC[C@]2(C(C)C)[C@H]34)cc1
CC50 [1]: > 50 µM | EC50 (SARS-CoV-2): > 40 µM
